Measured values reported in article PMC8131326 (The Journal of Biological Chemistry, 2021).

Legend:
human Kv1.1 = assay: Whole-cell patch clamp, HEK 293T cells expressing Kv1.1; format: cell-based; details: 0.2 mM TEA; n = 5
Method in brief: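 HEK 293T cells carrying plasmids for human Kv1.1 plus EGFP. Whole-cell patch clamp at room temperature after holding at −70 mV for 4 min, filtered at 2 kHz and digitized at 20 kHz. Currents elicited by a +10 mV depolarization were compared before and after application of the test agent.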

[1] = system: carrageenan-induced paw edema in mice; assay: Carrageenan-induced paw edema assay; format: in vivo, Kunming mice; details: FS48 1.5 mg/kg
Method in brief: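 Male and female Kunming mice, randomized into four groups of six. Test compound (1.5 mg/kg), saline or aspirin (5 mg/kg) given i.p. 1 h before intraplantar 1% carrageenan in saline (50 μl) into the right hind paw. Paw volume to the ankle measured by plethysmometer before injection and at 2–24 h; swelling taken as Δvolume. In a second set, paws were excised at 4 h for histology, cytokine and MPO assays. Mean ± SEM, n = 6.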

[2] = system: NO production in Raw 264.7 cells; assay: LPS-induced NO production and iNOS mRNA in Raw 264.7 cells; format: cell-based, murine; details: 100 ng/ml LPS
Method in brief: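 Nitrite: 5 × 10^4 Raw 264.7 cells/well grown overnight, then given test compound (0.1–10 μM) plus 100 ng/ml LPS (E. coli O55:B5) for 24 h; supernatant assayed by Griess reagent at 540 nm. MgTx 100 nM served as positive control; cells without compound and/or LPS as negative controls; repeated four times. iNOS mRNA: 3 μM compound plus LPS for 8 h, SYBR qRT-PCR normalized to GAPDH (2−ΔΔCT), fold change versus untreated, in triplicate.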

[3] = system: Kv1.3 expression in Raw 264.7 cells; assay: Kv1.3 channel mRNA and protein expression in LPS-activated Raw 264.7 cells; format: cell-based, murine; details: 3 μM FS48, 100 nM MgTx, 100 ng/ml LPS
Method in brief: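 Raw 264.7 cells activated with 100 ng/ml LPS and exposed to test compound (3 μM) or MgTx (100 nM) for 24 h. Kv1.3 mRNA: Trizol RNA extraction, SYBR qRT-PCR (95 °C 5 min; 40 cycles of 95 °C 15 s / 60 °C 45 s), normalized to GAPDH by 2−ΔΔCT, in triplicate. Kv1.3 protein: western blot with primary antibody 1:2000 overnight at 4 °C, HRP chemiluminescence, densitometry against GAPDH, in triplicate.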

[4] = system: Kv current of LPS-activated Raw 264.7 cells; assay: Kv currents of LPS-activated Raw 264.7 macrophages; format: cell-based, murine
Method in brief: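 Raw 264.7 cells in DMEM/10% FBS at 37 °C, 5% CO2, LPS-activated. Whole-cell patch clamp at room temperature, held at −70 mV for 4 min to equilibrate, filtered at 2 kHz and digitized at 20 kHz, 80% series-resistance compensation. Currents compared before and after test compound or 100 nM MgTx, with amplitude taken at +40 mV. I–V curves used 150-ms steps from −50 to +40 mV, 10 mV increments, 2 s intervals. Mean ± SEM, at least four experiments.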

For `CC[N+](CC)(CC)CC` [TEA, tetraethylammonium], the “reduction of Kv1.1 current by TEA” value (human Kv1.1) was 31.81 ± 1.98%.

In the case of `CC(=O)Oc1ccccc1C(=O)O` [aspirin], the “carrageenan-induced secretion of IL-1β, IL-6, and TNF-α in paw tissues” value ([1]; aspirin 5 mg/kg i.p., 4 h after carrageenan) is reported as “diminished”, the “leukocyte infiltration in paw (histological analysis)” value ([1]; aspirin 5 mg/kg i.p., 4 h after carrageenan, HE stain) is reported as “obviously reduced” and the “suppression of hind paw edema at 4 h versus model group” value ([1]; aspirin 5 mg/kg, intraperitoneally 1 h before carrageenan (1%, 50 μl), 4 h, n = 6) is reported as “approximately 44.79%”.

“MgTx: a highly specific Kv1.3 blocker, positive control (UniProtKB P40755) (TIINVKCTSPKQCLPPCKAQFGQSAGAKCMNGKCKCYPH; UniProt P40755 1-39, looked up)” was tested, and the “inhibition of LPS-induced nitrite production” value ([2]; 10 μM FS48, 100 nM MgTx, 24 h, Griess reagent) was “about 37.65%”, the “LPS-induced increase of mRNA level of iNOS” value ([2]; exposure for 8 h, 3 μM FS48, qRT-PCR) was “evidently inhibited” and the “Kv1.3 mRNA expression induced by LPS” value ([3]; real-time PCR) was “greatly reduced”. For the same molecule, the “decrease of Kv1.3 protein expression induced by LPS” value ([3]; 24 h, western blot normalized to GAPDH) was 76.15 ± 13.81%, the “Kv currents at all test voltages (−50 to +40 mV)” value ([4]; 1 μM FS48 or 100 nM MgTx, LPS-activated Raw 264.7 cells, n = 4) was “reduced markedly” and the “reduction of amplitude of Kv current of LPS-activated macrophages” value ([4]; at +40 mV, 100 nM MgTx, 10 μM FS48) was 59.45 ± 2.79%. For the same molecule, the “effect on the second phase of carrageenan-induced paw edema” value ([1]; MgTx 0.4179 mg/kg, intraperitoneally 1 h before carrageenan) was “remarkable anti-inflammatory effects”.
